Laboratory results reported in ChEMBL document CHEMBL4732237, “Discovery of 4-alkoxy-2-aryl-6,7-dimethoxyquinolines as a new class of topoisomerase I inhibitors endowed with potent in vitro anticancer activity” (2021).

Experiments:
Assay type in all cases: functional
Settings in all cases: read-out: GI
[1] = system: HOP-92; assay: Growth inhibition of human HOP-92 cells at 10 uM incubated for 48 hrs by sulforhodamine B assay relative to control
Method in brief: (§1)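 NCI-60 single-dose screen. Cells were grown in RPMI 1640 with 5% FBS and 2 mM L-glutamine and plated 24 h before drug addition. Compound was added at one concentration in DMSO-derived medium and incubated for 48 h at 37 °C in 5% CO2. Read-out was SRB protein stain at 515 nm. Result is percent growth versus the no-drug control and the time-zero cell count; values below 0 indicate lethality.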

[2] = system: SK-OV-3; assay: Growth inhibition of human SK-OV-3 cells at 10 uM incubated for 48 hrs by sulforhodamine B assay relative to control
Method in brief: (§2)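 NCI one-dose screen. Cells grown in RPMI 1640 with 5% FBS and 2 mM L-glutamine, plated and incubated 24 h at 37 °C, 5% CO2. DMSO-dissolved drug added, then 48 h further incubation. Adherent cells fixed with cold TCA, suspension cells fixed after settling. Stained with 0.4% SRB, absorbance read at 515 nm. Reported as percent growth relative to no-drug control and time-zero cell number.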

[3] = system: NCI-H322M; assay: Growth inhibition of human NCI-H322M cells at 10 uM incubated for 48 hrs by sulforhodamine B assay relative to control; method in brief: as §2
[4] = system: Malme-3M; assay: Growth inhibition of human Malme-3M cells at 10 uM incubated for 48 hrs by sulforhodamine B assay relative to control; method in brief: as §2
[5] = system: TK-10; assay: Growth inhibition of human TK-10 cells at 10 uM incubated for 48 hrs by sulforhodamine B assay relative to control
Method in brief: (§3)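 NCI one-dose screen across a 59-line panel. Cells were grown in RPMI 1640 with 5% FBS and 2 mM L-glutamine, plated and pre-incubated 24 h, then exposed to drug for 48 h at 37 °C, 5% CO2. Adherent cells were fixed with cold TCA (10% final), stained with 0.4% SRB in 1% acetic acid and read at 515 nm. Result is percent growth relative to no-drug control and time-zero cell count.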

[6] = system: SW-620; assay: Growth inhibition of human SW-620 cells at 10 uM incubated for 48 hrs by sulforhodamine B assay relative to control; method in brief: as §3
[7] = system: U-251; assay: Growth inhibition of human U-251 cells at 10 uM incubated for 48 hrs by sulforhodamine B assay relative to control; method in brief: as §3
[8] = system: MOLT-4; assay: Growth inhibition of human MOLT-4 cells at 10 uM incubated for 48 hrs by sulforhodamine B assay relative to control; method in brief: as §2
[9] = system: BT-549; assay: Growth inhibition of human BT-549 cells at 10 uM incubated for 48 hrs by sulforhodamine B assay relative to control; method in brief: as §1
[10] = system: NCI-H23; assay: Growth inhibition of human NCI-H23 cells at 10 uM incubated for 48 hrs by sulforhodamine B assay relative to control; method in brief: as §2
[11] = system: A498; assay: Growth inhibition of human A498 cells at 10 uM incubated for 48 hrs by sulforhodamine B assay relative to control; method in brief: as §3
[12] = system: OVCAR-4; assay: Growth inhibition of human OVCAR-4 cells at 10 uM incubated for 48 hrs by sulforhodamine B assay relative to control; method in brief: as §2
[13] = system: UACC-257; assay: Growth inhibition of human UACC-257 cells at 10 uM incubated for 48 hrs by sulforhodamine B assay relative to control; method in brief: as §3

Structure (SMILES)	inhibition of growth at 10 µM [1]	inhibition of growth at 10 µM [2]	inhibition of growth at 10 µM [3]	inhibition of growth at 10 µM [4]	inhibition of growth at 10 µM [5]	inhibition of growth at 10 µM [6]	inhibition of growth at 10 µM [7]	inhibition of growth at 10 µM [8]	inhibition of growth at 10 µM [9]	inhibition of growth at 10 µM [10]	inhibition of growth at 10 µM [11]	inhibition of growth at 10 µM [12]	inhibition of growth at 10 µM [13]
COc1cc2nc(-c3ccc(C(F)(F)F)cc3)cc(OCCN3CCCCC3)c2cc1OC	13%	13%	13%	13%	13%	13%	13%	13%	13%	13%	13%	13%	13%
COc1cc2nc(-c3ccc(C(F)(F)F)cc3)cc(OCCN3CCC(O)CC3)c2cc1OC	13%	13%	13%	13%	13%	13%	13%	13%	13%	13%	13%	13%	13%
COc1cc2nc(-c3ccc(Cl)cc3)cc(OCCN3CCOCC3)c2cc1OC	3%	3%	3%	3%	3%	3%	3%	3%	3%	3%	3%	3%	3%
COc1cc2nc(-c3ccc(C(F)(F)F)cc3)cc(OCCN3CCOCC3)c2cc1OC	13%	13%	13%	13%	13%	13%	13%	13%	13%	13%	13%	13%	13%
COc1cc2nc(-c3ccc(Cl)cc3)cc(OCCN3CCCC3)c2cc1OC	3%	3%	3%	3%	3%	3%	3%	3%	3%	3%	3%	3%	3%
COc1cc2nc(-c3ccco3)cc(OCCCN3CCC(O)CC3)c2cc1OC	46%	46%	46%	46%	46%	46%	46%	46%	46%	46%	46%	46%	46%
COc1cc2nc(-c3ccc(Cl)cc3)cc(OCCN3CCC(O)CC3)c2cc1OC	3%	3%	3%	3%	3%	3%	3%	3%	3%	3%	3%	3%	3%
